{
  "source": "ChEMBL document CHEMBL4351001",
  "about": "“2-Aminoimidazole-based antagonists of the 5-HT6 receptor - A new concept in aminergic GPCR ligand design” (Eur J Med Chem, 2019)",
  "key": {"[1]": {"molecular_target": "5-hydroxytryptamine receptor 2A (Homo sapiens, UniProt P28223)", "sequence (P28223 whole entry)": "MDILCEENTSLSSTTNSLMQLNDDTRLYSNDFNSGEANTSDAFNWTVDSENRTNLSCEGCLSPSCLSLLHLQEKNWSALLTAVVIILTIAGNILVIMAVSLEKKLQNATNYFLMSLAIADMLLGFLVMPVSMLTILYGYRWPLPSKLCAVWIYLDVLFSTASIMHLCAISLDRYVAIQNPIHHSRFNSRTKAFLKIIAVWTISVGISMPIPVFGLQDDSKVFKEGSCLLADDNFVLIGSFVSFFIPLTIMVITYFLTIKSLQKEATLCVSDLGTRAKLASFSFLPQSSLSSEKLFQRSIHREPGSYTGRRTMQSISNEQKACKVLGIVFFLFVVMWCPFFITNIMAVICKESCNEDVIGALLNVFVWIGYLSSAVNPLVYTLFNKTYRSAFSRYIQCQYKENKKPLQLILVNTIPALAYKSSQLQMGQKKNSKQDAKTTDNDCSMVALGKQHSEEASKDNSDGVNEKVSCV", "test": "Displacement of [3H]ketanserin from human 5HT2A receptor expressed in CHOK1 cells incubated for 1 hr by liquid scintillation counter method", "assay_type": "cell-based", "settings": "read-out: Ki; call rule not given here"}, "D(2) dopamine receptor": {"molecular_target": "D(2) dopamine receptor (Homo sapiens, UniProt P14416)", "sequence (P14416 whole entry)": "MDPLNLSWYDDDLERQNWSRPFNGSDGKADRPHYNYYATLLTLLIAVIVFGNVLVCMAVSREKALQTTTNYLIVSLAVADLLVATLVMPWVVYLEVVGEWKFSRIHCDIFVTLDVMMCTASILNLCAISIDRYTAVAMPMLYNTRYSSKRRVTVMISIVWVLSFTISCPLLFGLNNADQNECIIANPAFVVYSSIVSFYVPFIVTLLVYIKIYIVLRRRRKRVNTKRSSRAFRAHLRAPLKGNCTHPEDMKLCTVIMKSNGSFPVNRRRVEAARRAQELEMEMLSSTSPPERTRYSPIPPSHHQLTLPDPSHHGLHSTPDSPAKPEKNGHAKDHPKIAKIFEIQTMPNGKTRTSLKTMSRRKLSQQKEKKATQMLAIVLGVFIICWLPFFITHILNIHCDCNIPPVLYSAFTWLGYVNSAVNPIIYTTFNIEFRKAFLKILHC", "test": "Displacement of [3H]-methylspiperone from human D2 long receptor expressed in HEK293 cells measured after 1 hr by liquid scintillation counter method", "assay_type": "cell-based", "procedure,_shortened": "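HEK293 membranes stably expressing human D2L receptor, incubated 1 h at 37°C, then filtered and retained radioactivity counted; (+)-butaclamol 1 μM defines nonspecific binding. Tested in triplicate at 7–8 concentrations (10⁻¹¹–10⁻⁴ M); Ki via Cheng-Prusoff, averaged over at least two independent experiments.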"}, "[2]": {"molecular_target": "T1, 5-hydroxytryptamine receptor 6 (Homo sapiens, UniProt P50406)", "T1 sequence (P50406 whole entry)": "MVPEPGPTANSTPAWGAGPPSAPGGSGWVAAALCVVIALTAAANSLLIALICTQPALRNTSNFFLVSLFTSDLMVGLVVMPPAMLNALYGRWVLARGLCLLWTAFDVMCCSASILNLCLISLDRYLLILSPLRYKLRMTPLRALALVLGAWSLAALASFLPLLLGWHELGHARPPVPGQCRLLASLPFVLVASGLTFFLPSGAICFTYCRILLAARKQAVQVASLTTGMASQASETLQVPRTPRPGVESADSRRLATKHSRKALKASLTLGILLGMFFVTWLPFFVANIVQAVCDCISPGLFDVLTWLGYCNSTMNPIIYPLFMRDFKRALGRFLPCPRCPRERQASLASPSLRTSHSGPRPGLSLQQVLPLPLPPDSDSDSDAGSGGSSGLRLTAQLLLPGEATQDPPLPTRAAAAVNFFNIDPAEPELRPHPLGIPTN", "test": "Displacement of [3H]LSD from human 5HT6 receptor expressed in HEK293 cells measured after 1 hr by liquid scintillation counter method", "assay_type": "cell-based"}, "[3]": {"molecular_target": "5-hydroxytryptamine receptor 7 (Homo sapiens, UniProt P34969)", "sequence (P34969 whole entry)": "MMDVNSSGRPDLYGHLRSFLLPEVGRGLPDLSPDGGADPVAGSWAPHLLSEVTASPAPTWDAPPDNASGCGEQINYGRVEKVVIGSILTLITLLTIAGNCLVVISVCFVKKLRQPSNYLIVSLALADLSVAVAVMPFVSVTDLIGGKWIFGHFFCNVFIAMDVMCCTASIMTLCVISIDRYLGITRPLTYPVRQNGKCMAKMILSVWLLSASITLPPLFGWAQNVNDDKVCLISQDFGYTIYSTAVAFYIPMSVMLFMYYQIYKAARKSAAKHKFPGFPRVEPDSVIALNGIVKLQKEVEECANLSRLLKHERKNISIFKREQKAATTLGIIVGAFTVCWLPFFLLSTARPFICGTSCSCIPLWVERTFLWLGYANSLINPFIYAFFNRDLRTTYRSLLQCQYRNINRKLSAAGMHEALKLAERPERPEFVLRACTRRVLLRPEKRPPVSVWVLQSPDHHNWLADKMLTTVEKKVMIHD", "test": "Displacement of [3H]-5-CT from human 5HT7 receptor expressed in HEK293 cells measured after 1 hr by liquid scintillation counter method", "assay_type": "cell-based", "settings": "read-out: Ki"}, "HepG2": {"tested_on": "HepG2", "test": "Cytotoxicity against human HepG2 cells assessed as reduction in cell viability measured after 24 hrs by Prestoblue assay", "assay_type": "cell-based", "settings": "HepG2, 24 h", "procedure,_shortened": "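HepG2 cells seeded at 2x10^4 per well in DMEM with 10% FBS, grown 24 h (37°C, 5% CO2), then exposed 24 h to 1, 10, 50 and 100 μM compound. Viability read with PrestoBlue (fluorescence); membrane damage by ToxiLight (luminescence).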"}, "Cytochrome P450 3A4": {"molecular_target": "Cytochrome P450 3A4 (Homo sapiens, UniProt P08684)", "sequence (P08684 whole entry)": "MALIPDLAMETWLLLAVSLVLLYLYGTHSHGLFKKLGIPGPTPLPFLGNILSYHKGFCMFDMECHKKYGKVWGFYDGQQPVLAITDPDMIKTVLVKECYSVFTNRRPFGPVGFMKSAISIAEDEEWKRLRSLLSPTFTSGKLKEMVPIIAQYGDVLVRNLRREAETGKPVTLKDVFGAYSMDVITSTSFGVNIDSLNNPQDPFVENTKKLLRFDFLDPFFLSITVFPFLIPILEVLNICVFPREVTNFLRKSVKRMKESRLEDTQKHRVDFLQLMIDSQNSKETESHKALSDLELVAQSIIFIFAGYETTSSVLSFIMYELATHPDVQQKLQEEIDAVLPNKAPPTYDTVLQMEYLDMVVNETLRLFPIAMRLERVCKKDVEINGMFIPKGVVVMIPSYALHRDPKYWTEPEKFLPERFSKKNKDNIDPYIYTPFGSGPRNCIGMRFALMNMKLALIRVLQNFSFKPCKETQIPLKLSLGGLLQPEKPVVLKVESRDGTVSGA", "test": "Inhibition of human recombinant CYP3A4 expressed in Escherichia coli at […] using luciferin PFBE as substrate preincubated for 5 mins followed by NADPH addition measured after 30 mins by P450-Glo luminescence assay", "assay_type": "ADME", "settings": "recombinant enzyme, 0.5 h"}, "[4]": {"test": "Mutagenicity in Salmonella typhimurium TA100 at up to 10 uM measured after 90 mins by Ames test", "assay_type": "toxicity", "settings": "salmonella enterica subsp. enterica serovar typhimurium", "procedure,_shortened": "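Ames microplate fluctuation with S. typhimurium TA100; bacteria exposed to 1 and 10 μM compound 90 min at 37°C in limited-histidine medium, then distributed into histidine-free indicator medium, 72 h at 37°C. Revertant growth scored by colour change (absorbance 420 nm); NQNO 0.5 μM positive control; alert at ≥2.0-fold over baseline and binomial B ≥0.99.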"}, "[5]": {"molecular_target": "T1, 5-hydroxytryptamine receptor 6", "test": "Antagonist activity at human 5HT6 receptor expressed in HEK293 cells assessed as inhibition of 5-CT induced cAMP production measured after 30 mins by TR-FRET assay", "assay_type": "functional, cell-based"}, "[6]": {"molecular_target": "Histamine H1 receptor (Homo sapiens) (UniProt P35367)", "sequence (P35367 whole entry)": "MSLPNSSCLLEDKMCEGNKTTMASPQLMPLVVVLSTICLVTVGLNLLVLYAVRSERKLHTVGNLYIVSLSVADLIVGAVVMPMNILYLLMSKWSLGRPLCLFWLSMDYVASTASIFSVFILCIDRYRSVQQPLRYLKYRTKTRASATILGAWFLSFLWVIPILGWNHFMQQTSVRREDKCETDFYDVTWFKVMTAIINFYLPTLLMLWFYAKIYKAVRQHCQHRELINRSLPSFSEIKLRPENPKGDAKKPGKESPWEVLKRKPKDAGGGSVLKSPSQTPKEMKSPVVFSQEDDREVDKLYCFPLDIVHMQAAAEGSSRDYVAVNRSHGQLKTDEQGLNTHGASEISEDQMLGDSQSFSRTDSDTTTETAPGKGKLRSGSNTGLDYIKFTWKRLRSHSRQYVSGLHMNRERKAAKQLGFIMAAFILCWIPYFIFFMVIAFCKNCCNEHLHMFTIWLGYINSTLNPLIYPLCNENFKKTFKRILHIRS", "test": "Displacement of [3H] pyrilamine from human recombinant H1 histamine receptor at 10^-6 M measured after 60 mins by scintillation counting method relative to control"}, "[7]": {"molecular_target": "T2, 5-hydroxytryptamine receptor 2C (Homo sapiens) (UniProt P28335)", "T2 sequence (whole entry)": "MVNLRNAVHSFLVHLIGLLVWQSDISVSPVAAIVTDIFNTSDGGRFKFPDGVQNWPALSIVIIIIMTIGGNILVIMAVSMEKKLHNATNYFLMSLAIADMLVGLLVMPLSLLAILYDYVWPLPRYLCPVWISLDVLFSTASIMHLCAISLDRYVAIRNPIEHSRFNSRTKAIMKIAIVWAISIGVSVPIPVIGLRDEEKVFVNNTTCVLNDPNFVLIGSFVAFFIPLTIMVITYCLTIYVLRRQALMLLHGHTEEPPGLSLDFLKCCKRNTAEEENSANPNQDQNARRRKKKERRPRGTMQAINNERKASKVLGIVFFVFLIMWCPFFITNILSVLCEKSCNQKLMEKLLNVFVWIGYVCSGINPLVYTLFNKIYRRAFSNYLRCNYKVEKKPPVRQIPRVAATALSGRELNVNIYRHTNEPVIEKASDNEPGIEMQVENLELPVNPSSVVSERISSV", "test": "Displacement of [3H]mesulergine from human recombinant 5HT2C serotonin receptor at 10^-6M incubated for 120 mins by scintillation counter method relative to control"}, "[8]": {"molecular_target": "T2, 5-hydroxytryptamine receptor 2C (Homo sapiens)", "test": "Agonist activity at human 5HT2C serotonin receptor at 10^-5 M relative to control"}, "hERG (KCNH2)": {"molecular_target": "hERG (KCNH2) (Homo sapiens, UniProt Q12809)", "sequence (Q12809 whole entry)": "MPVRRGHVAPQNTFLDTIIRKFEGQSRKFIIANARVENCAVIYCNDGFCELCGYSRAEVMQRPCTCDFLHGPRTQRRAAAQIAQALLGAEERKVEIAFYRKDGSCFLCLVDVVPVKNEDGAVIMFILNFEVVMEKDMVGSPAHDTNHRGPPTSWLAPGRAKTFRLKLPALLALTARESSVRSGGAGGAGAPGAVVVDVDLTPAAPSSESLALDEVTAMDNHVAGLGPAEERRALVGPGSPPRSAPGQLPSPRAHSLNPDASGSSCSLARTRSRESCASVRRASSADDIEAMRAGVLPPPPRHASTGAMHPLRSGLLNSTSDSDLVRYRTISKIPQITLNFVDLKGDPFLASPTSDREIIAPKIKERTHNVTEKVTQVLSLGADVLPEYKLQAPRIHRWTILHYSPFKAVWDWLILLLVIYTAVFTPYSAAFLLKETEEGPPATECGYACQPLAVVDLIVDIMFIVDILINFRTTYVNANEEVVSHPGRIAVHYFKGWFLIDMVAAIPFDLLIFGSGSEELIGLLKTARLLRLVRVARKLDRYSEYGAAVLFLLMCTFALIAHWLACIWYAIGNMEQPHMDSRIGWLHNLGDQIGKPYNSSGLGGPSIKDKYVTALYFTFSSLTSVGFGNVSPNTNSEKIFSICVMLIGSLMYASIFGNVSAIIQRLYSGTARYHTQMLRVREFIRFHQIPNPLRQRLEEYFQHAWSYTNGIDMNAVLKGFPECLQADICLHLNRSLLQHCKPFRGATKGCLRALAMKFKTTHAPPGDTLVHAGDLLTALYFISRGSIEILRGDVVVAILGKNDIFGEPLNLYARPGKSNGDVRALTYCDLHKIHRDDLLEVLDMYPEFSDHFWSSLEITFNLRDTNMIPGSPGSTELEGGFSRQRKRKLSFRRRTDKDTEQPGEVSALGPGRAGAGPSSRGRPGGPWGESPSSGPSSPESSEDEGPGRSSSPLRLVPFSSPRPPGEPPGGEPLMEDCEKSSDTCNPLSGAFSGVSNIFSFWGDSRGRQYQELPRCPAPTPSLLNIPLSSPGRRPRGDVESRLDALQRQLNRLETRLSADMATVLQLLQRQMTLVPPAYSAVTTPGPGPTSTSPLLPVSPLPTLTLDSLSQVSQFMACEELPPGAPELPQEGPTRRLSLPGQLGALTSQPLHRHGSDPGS", "test": "Displacement of [3H] dofetilide from human recombinant ERG at 10^-6 M measured after 60 mins by scintillation counting method relative to control", "settings": "probe [3H]dofetilide"}, "[9]": {"molecular_target": "5-hydroxytryptamine receptor 2B (Homo sapiens) (UniProt P41595)", "sequence (P41595 whole entry)": "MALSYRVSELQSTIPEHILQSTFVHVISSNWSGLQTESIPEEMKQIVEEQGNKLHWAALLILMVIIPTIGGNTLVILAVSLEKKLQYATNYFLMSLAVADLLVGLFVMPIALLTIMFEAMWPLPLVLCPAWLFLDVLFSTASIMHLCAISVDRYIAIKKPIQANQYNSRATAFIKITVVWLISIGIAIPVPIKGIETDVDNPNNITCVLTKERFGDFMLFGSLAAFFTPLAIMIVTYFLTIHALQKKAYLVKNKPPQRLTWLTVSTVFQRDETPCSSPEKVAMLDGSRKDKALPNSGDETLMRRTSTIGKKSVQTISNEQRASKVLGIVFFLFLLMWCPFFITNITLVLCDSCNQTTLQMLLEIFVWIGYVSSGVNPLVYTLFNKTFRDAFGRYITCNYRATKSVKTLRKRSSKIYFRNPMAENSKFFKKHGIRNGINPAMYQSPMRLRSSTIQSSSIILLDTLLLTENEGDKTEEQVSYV", "test": "Antagonist activity at human recombinant 5HT2B receptor expressed in CHOK1 cells at 10^-6 M measured after 30 mins by HTRF assay relative to control", "assay_type": "cell-based", "design": "scale not given: the % may be the effect or the level left"}, "[10]": {"test": "Solubility of compound in water", "assay_type": "physicochemical", "settings": "water; read-out: solubility"}, "[11]": {"test": "Acute oral toxicity in Wistar rat by OECD up and down test guideline method", "settings": "in vivo", "procedure,_shortened": "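Female rats given a single oral dose under OECD Test Guideline No. 425 (Acute Oral Toxicity, Up-and-Down Procedure); acute toxicity class assigned.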"}, "in vitro": {"test": "in vitro", "settings": "rat, microsomes"}},
  "data": [
    {"smiles": "Cc1nc(N)[nH]c1-c1cn(S(=O)(=O)c2cccc3ccccc23)c2ccccc12.Cl", "values": [
      {"measurement": "Ki", "setting": "[1]", "result": 490, "unit": "nM"},
      {"measurement": "Ki", "setting": "D(2) dopamine receptor", "result": 1170, "unit": "nM"},
      {"measurement": "Ki", "setting": "[2]", "result": 8, "unit": "nM"},
      {"measurement": "Ki", "setting": "[3]", "result": 2510, "unit": "nM"},
      {"measurement": "IC50", "setting": "HepG2", "result": 15700, "unit": "nM"},
      {"measurement": "INH", "setting": "Cytochrome P450 3A4", "result": "Active"},
      {"measurement": "Activity", "setting": "[4]", "result": "Non-Toxic"},
      {"measurement": "Kb", "setting": "[5]", "result": 4.8, "unit": "nM"},
      {"measurement": "inhibition", "setting": "[6]", "result": 70.1, "unit": "%"},
      {"measurement": "inhibition", "setting": "[7]", "result": 52.7, "unit": "%"},
      {"measurement": "Activity", "setting": "[8]", "result": 21.3, "unit": "%"},
      {"measurement": "inhibition at 1 h, 1 µM", "setting": "hERG (KCNH2)", "result": 25.7, "unit": "%"},
      {"measurement": "Activity", "setting": "[9]", "result": -2.8, "unit": "%"},
      {"measurement": "solubility", "setting": "[10]", "result": "1000 to 10000", "unit": "µg/mL"},
      {"measurement": "LD50", "setting": "[11]", "result": "> 2000", "unit": "mg/kg"},
      {"measurement": "microsomal CLint", "setting": "in vitro", "result": 60.3, "unit": "µL/min/mg"}
    ]}
  ]
}
